Target: T1, recombinant Lyp (Homo sapiens, UniProt Q9Y2R2)
T1 sequence (Q9Y2R2 2-309): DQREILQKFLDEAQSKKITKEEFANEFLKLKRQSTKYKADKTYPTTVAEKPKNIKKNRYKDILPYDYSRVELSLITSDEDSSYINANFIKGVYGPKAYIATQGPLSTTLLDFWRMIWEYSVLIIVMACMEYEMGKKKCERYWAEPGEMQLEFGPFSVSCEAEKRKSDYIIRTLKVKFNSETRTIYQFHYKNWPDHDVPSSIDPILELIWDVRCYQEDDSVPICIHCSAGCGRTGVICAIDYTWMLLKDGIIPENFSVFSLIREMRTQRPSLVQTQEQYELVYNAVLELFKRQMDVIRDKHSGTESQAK
Assay: Lyp enzymatic assay, IC50 measurements
Assay type: biochemical
Conditions: compared with compound 7 (analogue lacks the nitro group)
In short: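 GST-fused Lyp catalytic domain (residues 2–309) was expressed in E. coli BL21 DE3 and purified by glutathione affinity and Superdex S-200. DiFMUP hydrolysis was measured at 48 μM substrate (Km) and 30°C in 20 mM Bis-Tris pH 6.0 (ionic strength 20 mM, NaCl) with 1 mM DTT, 1% PEG 8000 and 5% DMSO. Initial rates were read at ex 360/em 460 nm and corrected with a no-enzyme control. IC50 came from fitting relative activity against inhibitor concentration.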

fold less inhibitory activity against Lyp: 157 fold
Structure (SMILES): O=C(Nc1ccc(I)cc1C(=O)O)c1ccccc1 [2-benzamido-5-iodobenzoic acid]
